In the library only some 3% were active in any assay of this set; here they are far more common.
UBC13 inh: UBC13 polyubiquitin chain formation inhibitors, primary screen, biochemical, TR-FRET, uHTS; Ubiquitin-conjugating enzyme E2 N (Homo sapiens), P61088; inhibition, % at 20 µM; hit rate 0.47% among 330,000; in the data active = inhibition above about 45%, passing the limit was not always enough
Target sequence (P61088 whole entry, looked up): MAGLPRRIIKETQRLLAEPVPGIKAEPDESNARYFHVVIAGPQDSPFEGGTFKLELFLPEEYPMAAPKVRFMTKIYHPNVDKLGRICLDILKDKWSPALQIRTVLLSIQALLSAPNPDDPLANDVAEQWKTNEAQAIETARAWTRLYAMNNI
SENP6 block: SENP6 protease inhibitors, primary screen, biochemical, luminescence, uHTS. AID 2599, 2010. Recombinant SENP6 catalytic domain, aminoluciferin luminescence. inhibition, % at 10 µM. hit rate 1.8% among 330,000;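 active = inhibition above about 50% at the single tested dose, limit read from the data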
SENP8 block-1: human SENP8 protease inhibitors, primary screen, biochemical, fluorescence, Nedd8 protein substrate, uHTS | inhibition, % at 20 µM | AID 602440, 2012 | recombinant SENP8 | Sentrin-specific protease 8 (Homo sapiens), Q96LD8 | hit rate 0.64% among 360,000; in the data active = inhibition mostly above about 40%, no sharp cut-off; inactive = mostly below about 27%
SENP7 inh: SENP7 protease inhibitors, primary screen, biochemical, luminescence, uHTS; Sentrin-specific protease 7 (Homo sapiens), Q9BQF6; recombinant SENP7, Z-RLRGG-aminoluciferin luminescence, 40 min; inhibition, % at 5 µM; hit rate 1.5% among 330,000; AID 434973, 2010;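 active = inhibition above about 50% at the single test dose, limit read from the data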
Target sequence (Q9BQF6 706-1050 limits assumed): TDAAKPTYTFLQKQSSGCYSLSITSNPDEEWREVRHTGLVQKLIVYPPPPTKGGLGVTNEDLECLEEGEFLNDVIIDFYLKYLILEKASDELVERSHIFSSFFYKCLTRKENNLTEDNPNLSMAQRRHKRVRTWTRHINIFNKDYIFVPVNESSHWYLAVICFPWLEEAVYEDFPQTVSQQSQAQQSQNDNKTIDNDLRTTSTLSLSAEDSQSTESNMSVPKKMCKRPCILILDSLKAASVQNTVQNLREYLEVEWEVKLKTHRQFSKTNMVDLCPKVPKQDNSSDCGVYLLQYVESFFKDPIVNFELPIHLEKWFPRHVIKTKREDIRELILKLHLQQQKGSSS
SENP8 block-2: SENP8 protease inhibitors, primary screen, biochemical, luminescence; purified SENP8, Z-RLRGG-aminoluciferin cleavage; inhibition, % at 10 µM; hit rate 1.2% among 330,000; AID 2540, 2010; in the data active = inhibition above about 50%
Apaf1 inhib: inhibitors of human Apaf-1 apoptosome, primary screen, biochemical, DEVD-Rh110 fluorescence, uHTS | Apoptotic protease-activating factor 1 (Homo sapiens), O14727 | reconstituted apoptosome caspase-3 activity | inhibition, % at 20 µM | hit rate 0.71% among 330,000; active = inhibition of at least 40% at 20 µM
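Assay system: Apoptosome proteins | Medium: pH 7.5 Hepes buffer with CHAPS, BSA, DTT | Also added: Cytochrome c and DEVD-Rh110 substrate | Times: 30 min plus 50 min, RT | Detection: Rhodamine 110 fluorescence at Ex 480/Em 540 nm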
SENP8 confirm: SENP8 protease inhibitors, retest, confirmation, biochemical, luminescence, single concentration; hit rate 40% among 6,200; shares compounds with SENP7 inh; inhibition, % at 12.5 µM; Recombinant SENP8, Z-RLRGG-aminoluciferin luminescence, 60 min;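 active = mean inhibition across replicates above about 50%, limit read from the data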
SENP6 confirm: SENP6 protease inhibitors, confirmation, biochemical, luminescence, single concentration. hit rate 58% among 6,200. AID 488915, 2010. shares compounds with SENP7 inh. recombinant SENP6, Z-RLRGG-aminoluciferin luminescence. inhibition, % at 12.5 µM
SENP7 confirm: SENP7 protease inhibitors, retest, confirmation, biochemical, luminescence, single concentration. inhibition, % at 12.5 µM. recombinant SENP7, Z-RLRGG-aminoluciferin luminescence, 40 min. AID 488917, 2010. shares compounds with SENP7 inh. hit rate 69% among 6,200
Casp3 SENP sel: caspase-3 protease inhibitors, confirmation, selectivity assay for SENP inhibitor project, biochemical, single concentration. shares compounds with SENP7 inh. AID 488918, 2010. purified caspase-3, Z-DEVD-aminoluciferin luminescence, 60 min. inhibition, % at 12.5 µM. hit rate 60% among 6,200;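 active = mean inhibition above about 50%, limit read from the data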
SENP luc ctr: luminescence interference (SENP counter-screen); AID 488919; shares compounds with SENP7 inh; Pre-incubated SENP8/Z-RLRGG-aminoluciferin, luciferase luminescence interference; inhibition, % at 12.5 µM; hit rate 39% among 6,200;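 active = mean inhibition above about 50% when retested at one dose, limit read from the data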
Numbers stand for hits; n = inactive; x = no result shown.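 Rule for the calls, unless noted: active = mean inhibition above about 50% in the one-dose retest (limit read from the data); inactive = the rest.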

SMILES	UBC13 inh	SENP6 block	SENP8 block-1	SENP7 inh	SENP8 block-2	Apaf1 inhib	SENP8 confirm	SENP6 confirm	SENP7 confirm	Casp3 SENP sel	SENP luc ctr
Cc1cc(C(=O)COC(=O)c2ccc(F)cc2F)c(C)n1C1CC1	n	63.6	n	n	n	n	n	n	n	n	n
Cc1nnc(NC(=O)CCN2C(=O)C3CC=CCC3C2=O)s1 (stereo not given)	x	x	n	x	x	x	x	x	x	x	x
O=C1c2ccccc2C(=O)C1c1ccc2ccccc2n1	n	80.7	n	99.5	81.0	n	n	n	n	n	n
COc1cc(/C=C2/SC(=S)N(CC(=O)NNC(=O)c3ccc(F)cc3)C2=O)cc(OC)c1OC	x	x	n	x	x	x	x	x	x	x	x
Cc1ccc2nc(/C(C#N)=C/c3ccc(O)c(O)c3)[nH]c2c1	n	65	n	n	n	n	54	n	72	n	n
CC(=O)Nc1nc(-c2ccc3c(c2)OCO3)cs1	n	52	n	n	n	n	n	n	56	52	n
O=C(O)c1cccc2c1-c1ccc([N+](=O)[O-])cc1C2=O	x	x	n	x	x	x	x	x	x	x	x
Brc1ccc(NC2=Nc3ccccc3CC2)cc1	n	n	n	n	n	n	x	x	x	x	x
COc1cccc(CN2CCC2(C)C(=O)Nc2ccc3c(c2)OCO3)c1F (stereo not given)	x	x	n	x	x	x	x	x	x	x	x
Cc1ccc(C(=O)O/N=C(\N)c2cccc([N+](=O)[O-])c2)cc1	n	n	n	n	n	n	x	x	x	x	x
O=c1c(-c2ccc(F)cc2)coc2c3c(ccc12)OCCO3	n	n	n	76.0	n	n	n	n	n	n	n
COc1ccc(C(CNc2ccc(S(C)(=O)=O)cc2[N+](=O)[O-])N(C)C)cc1OC (stereo not given)	n	n	n	n	n	n	x	x	x	x	x
CC(C)=C[C@H]1C[C@H](C)[C@H]2CC[C@H](C)c3c(O[C@@H]4O[C@@H](C)[C@@H](O)[C@@H](O)[C@@H]4O)c(O)c(C)c1c32	x	x	n	x	x	x	x	x	x	x	x
CCOC(=O)[C@]12CCCC=C1N(Cc1ccc3c(c1)OCO3)C(=O)[C@H](CC(=O)NCC13CC4CC(CC(C4)C1)C3)C2	x	x	n	x	x	x	x	x	x	x	x
CCCCN(C(=O)NC(=O)Nc1ccccc1OC)S(C)(=O)=O	n	n	n	56	n	n	n	n	n	n	n
NC(=S)Nc1cccc2cc3ccccc3cc12	n	61	n	n	n	n	51	60	74	n	61
COc1ccc(C(=O)Nc2ccc(N3CCCC3)cc2)cc1Br	n	63.7	n	n	59.9	n	n	n	n	n	n
O=C(c1cc(-c2cccc(O)c2)on1)N1CCCCC1	n	n	n	67.5	61.2	n	n	67.2	90.7	78.0	72.6
COc1ccc(C(N)c2csc(Nc3ccc(S(C)(=O)=O)cc3)n2)cc1 (stereo not given)	x	x	n	x	x	x	x	x	x	x	x
N=c1cc(C2(O)CCCCC2)n2c(nc3ccccc32)s1	n	62	n	58	n	n	n	n	80	62	54
Cc1ccc(N=C/C(C(=O)C(F)(F)F)=C(\O)c2ccco2)cc1Cl	n	67.6	n	58.6	n	n	n	n	n	n	54.1
N/C(=N\OC(=O)c1ccccc1F)c1cccc([N+](=O)[O-])c1	n	n	n	63.6	n	n	n	n	77.6	51.2	n
CC(=O)c1sc(NC(=O)c2cccs2)nc1C	n	62	n	62	n	n	n	52	81	84	n
Cc1ccsc1/C=C1\CCc2ccccc2C1=O	n	94	n	99	96	n	100	101	104	100	96
O=C(c1cc(-c2cccc(O)c2)on1)N1CCCC1	n	50.1	n	n	n	n	n	n	78.0	69.5	n
SMILES	UBC13 inh	SENP6 block	SENP8 block-1	SENP7 inh	SENP8 block-2	Apaf1 inhib	SENP8 confirm	SENP6 confirm	SENP7 confirm	Casp3 SENP sel	SENP luc ctr
COc1ccc(-c2cn3nc4c(nc3n2)CCCC4)cc1	x	x	n	x	x	x	x	x	x	x	x
Cc1cc(C)n(-c2ccc(C(=O)Nc3nc4ccccc4s3)cc2)n1	n	n	n	n	n	n	x	x	x	x	x
O=C(COC(=O)c1c[nH]c(=O)[nH]c1=O)Nc1ccccc1F	n	n	n	n	n	n	x	x	x	x	x
Cc1ccc(/C=N/NC(=O)c2ccc3c(c2)OCCO3)s1	n	n	n	n	n	n	x	x	x	x	x
O=C(Nc1ccc(F)cc1F)c1noc2c1CCC2	n	n	n	53.0	n	n	n	n	76.7	69.1	n
CC(C)(C)c1ccc(CC(=O)N2CCC2(C)C(=O)Nc2cccc3cccnc23)cc1 (stereo not given)	x	x	n	x	x	x	x	x	x	x	x
O=C(Nc1cccnc1)C1Cc2c(-c3ccc4c(c3)OCO4)ccnc2O1 (stereo not given)	x	x	n	x	x	x	x	x	x	x	x
COc1ccc2c(c1)oc(=O)c1cc(OC)ccc12	n	65.3	n	79.6	n	n	n	n	62.7	65.1	n
N/C(=N\OC(=O)c1cccs1)c1ccc(Cl)cc1	n	61	n	68	51	n	n	n	n	n	n
Oc1[nH]c2ccccc2c1N=Nc1ccccc1F	n	n	n	75	n	n	n	n	n	n	n
CC(=O)Oc1ccccc1Cn1c(C)c(C(=O)NCCC#N)sc1=O	x	x	n	x	x	x	x	x	x	x	x
COC(=O)c1sc(NC(=S)NC(=O)c2ccccc2Cl)nc1C	n	62	n	n	n	n	n	n	n	n	n
CCCCn1nnnc1C(c1ccccc1)N1CCN(c2c(Cl)cncc2Cl)CC1 (stereo not given)	x	x	n	x	x	x	x	x	x	x	x
Cc1ccccc1N1C(=O)c2cccc3cccc(c23)C1=O	n	n	n	n	n	n	x	x	x	x	x
Cc1cc(C(=O)COc2ccc(Br)cc2F)c(C)n1CC1CCCO1 (stereo not given)	x	x	n	x	x	x	x	x	x	x	x

From PubChem BioAssay
